Screens as filed in PubChem.
APJ agonist – agonists of human APJ apelin receptor; AID 2520; CHO-K1 APJ PathHunter beta-arrestin, luminescence; 0% DMSO wells, 100% apelin; activation, % at 20 µM; hit rate 0.11% among 330,000; P35414;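 active = activation more than six SD over the plate average, tested at 20 µM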;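 note: 0% = DMSO alone and 100% = apelin-13 at 10 nM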
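Material: engineered CHO-K1 APJ arrestin reporter cells; amount: 1000 CHO-K1 reporter cells seeded per well; incubation: compound stimulation 90 min at 25 °C, detection 60 min; signal: luminescent beta-gal fragment complementation, chemiluminescent substrate; read-out basis: APJ agonist activity; controls: DMSO-only wells as negative, 10 nM Apelin-13 as positive control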
CCR6 antagonist – CCR6 (human) receptor antagonism; CHO-K1 CCR6 PathHunter beta-arrestin, luminescence, CCL20-stimulated; inhibition, % at 20 µM; hit rate 0.49% among 340,000;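 active = compounds whose inhibition of the agonist-driven luminescence signal at 20 µM reaches about 50%, limit read from the data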;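 note: cells stimulated with CCL20 at 14 nM final; plate controls were DMSO with CCL20 for no effect and DMSO without agonist for full effect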
CXCR6 inh – CXCR6 (human) receptor inhibition; O00574; CHO-K1 PathHunter CXCR6 beta-arrestin, luminescence; inhibition, % at 20 µM; hit rate 0.36% among 360,000; in the data active = inhibition above about 34%, passing the limit was not always enough;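 note: antagonist mode with CXCL16 agonist at 10 nM final; 0% = 10 nM CXCL16 with DMSO and 100% = unstimulated wells without agonist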
EBI2 antag – antagonists of human EBI2 receptor | hit rate 0.81% among 360,000 | EBI2 beta-arrestin recruitment, luminescence, 7a,25-OHC stimulated | inhibition, % at 5 µM; in the data active = inhibition above about 38%;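 note: enzyme fragment complementation signal reports receptor beta-arrestin coupling in cells; 0% = agonist plus DMSO wells and 100% = wells without agonist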
m5-HT2A agonist – mouse HTR2A agonism via beta-arrestin recruitment. hit rate 0.66% among 360,000. activation, % at 7.6 µM. P35363. CHO-K1 mHTR2A beta-arrestin complementation, luminescence; percent of 30 µM serotonin response;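 active = activation above a run cutoff, the mean activation of all tested compounds plus 3 SD, cut at about 14% in these data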;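 note: 0% = plate median of compound wells and 100% = 30 µM serotonin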
Target sequence (P35363 whole entry, looked up): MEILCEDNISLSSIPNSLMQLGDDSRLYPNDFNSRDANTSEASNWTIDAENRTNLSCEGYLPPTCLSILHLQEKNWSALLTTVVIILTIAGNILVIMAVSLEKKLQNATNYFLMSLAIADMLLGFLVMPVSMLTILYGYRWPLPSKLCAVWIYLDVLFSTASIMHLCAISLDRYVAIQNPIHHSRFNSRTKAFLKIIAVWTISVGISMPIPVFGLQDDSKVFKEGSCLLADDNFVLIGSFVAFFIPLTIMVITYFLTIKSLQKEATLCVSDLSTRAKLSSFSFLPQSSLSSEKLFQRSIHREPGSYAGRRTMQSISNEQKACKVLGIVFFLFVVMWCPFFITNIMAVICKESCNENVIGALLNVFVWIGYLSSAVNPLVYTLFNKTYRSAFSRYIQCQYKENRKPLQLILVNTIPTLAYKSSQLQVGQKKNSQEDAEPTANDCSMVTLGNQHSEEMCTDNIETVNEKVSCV
APJ antag – antagonists of human APJ apelin receptor; P35414; CHO-K1 APJ beta-arrestin complementation, luminescence; inhibition, % at 20 µM; hit rate 0.32% among 330,000; AID 2521;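 active = inhibition above about 40% at 20 µM, limit read from the data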;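 note: cells challenged with 10 nM apelin-13 agonist together with compound; plate controls were apelin-13 plus DMSO wells for no effect and DMSO wells lacking apelin-13 for full effect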
EBI2 antag conf – EBI2 (human) antagonism, single concentration confirmation; shares compounds with EBI2 antag; EBI2 beta-arrestin luminescence, 7a,25-OHC antagonism; inhibition, % at 5 µM; hit rate 29% among 2,400; AID 651997;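 active = inhibition of at least 50%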
EBI2 ag – counter-screen for EBI2 antagonists: EBI2 agonist activity. EBI2-expressing cells, agonist mode, luminescence, 60 min; 0% vehicle, 100% 7α,25-dihydroxycholesterol control. 2,400 tested, under 10 active. AID 652000. shares compounds with EBI2 antag. activation, % at 5 µM;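 active = activation of at least 50%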
bGal cs – beta-galactosidase inhibition counter-screen; AID 652176; purified beta-galactosidase, luminescent Galacton Star, 15 min; inhibition, % at 5 µM; shares compounds with EBI2 antag; hit rate 1% among 2,400;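 active = replicate-average signal at least 3 plate SD below neutral wells, shown as high inhibition, flagging enzyme-inhibiting false positives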;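 note: 0% = DMSO wells with enzyme and 100% = wells lacking enzyme; higher means stronger loss of beta-gal luminescence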
* hit, by the source's call; / = no result given; ! = repeats disagree. Hits are enriched below; roughly 2.2% of the tested compounds scored in any of these assays.

SMILES	APJ agonist	CCR6 antagonist	CXCR6 inh	EBI2 antag	m5-HT2A agonist	APJ antag	EBI2 antag conf	EBI2 ag	bGal cs
O=C1CSc2ccc(C(=O)N3CCCCC3)cc2N1	/	/	-11	-3	-2	/	/	/	/
COC(=O)[C@@]12C[C@@H](CC(=O)NCc3cccc(C(F)(F)F)c3)C(=O)N(Cc3ccc4c(c3)OCO4)C1=CCC(C)(C)C2	/	/	/	5	-1	/	/	/	/
COc1ccc(S(=O)(=O)N2CCC(C(=O)NCc3ccc(C)cc3)CC2)cc1	1	12	3	66*	3	7	55*	2	8
O=C(COC(=O)/C=C/c1cccc(C(F)(F)F)c1)NC(=O)NCc1ccccc1	6	2	-1	-8	4	9	/	/	/
CC(=O)N1CCN(C(=O)c2ccc(Oc3ccccc3)cc2)CC1	-3	-7	4	2	0	5	/	/	/
CC(=O)Nc1ccc(SCCN2CC[C@@H](C)CCC2=O)cc1	0	1	0	-2	7	4	/	/	/
COC(=O)[C@]12CCCCC=C1N(CCc1ccc(OC)c(OC)c1)C(=O)[C@H](CC(=O)N1CCC(c3ccccc3)CC1)C2	/	/	/	-11	1	/	/	/	/
Cc1cc(S(=O)(=O)N(Cc2ccc(C(C)(C)C)cc2)Cc2cccs2)ccc1-n1cnnn1	-4	7	8	48*	-5	2	22	1	5
CC(=O)Nc1ccc(S(=O)(=O)N2CCC(C(=O)c3ccc(Cl)cc3)CC2)cc1	3	9	-1	54*	0	-2	19	2	9
COC(=O)[C@@]12C[C@@H](CC(=O)N3CCCC3)C(=O)N(Cc3ccco3)C1=CCC(C)(C)C2	/	/	/	-5	2	/	/	/	/
COc1cccc(C(=O)N2CCN(C(=O)c3ccc(-c4ccccc4)cc3)CC2)c1OC	-1	4	3	78*	-1	13	48	1	10
CCOC(=O)c1ccc2c(c1)n(CC)c(/C=C/N(C)c1ccccc1)[n+]2CC	-4	19	3	-5	2	11	/	/	/
COC(=O)c1ccc(NC(=O)c2cc(-c3ccncc3)nc3ccccc23)cc1	-3	4	1	-7	1	11	/	/	/
COc1cc(OC)cc(C(=O)N2CCN(C(=O)c3ccc(-c4ccccc4)cc3)CC2)c1	-1	-6	1	89*	5	-12	67*	-1	-1
CC(C)CC(=O)N1CCN(C(=O)c2ccc(-c3ccccc3)cc2)CC1	0	-5	-18	74*	1	16	25	0	7
O=C(/C=C/c1ccc2ccccc2n1)N1CCN(S(=O)(=O)c2ccccc2F)CC1	-1	6	-2	55*	2	5	41	0	-17
COc1cccc(CN(C)C(=O)Cc2c[nH]c3ccccc23)c1	-4	4	-7	51*	-2	9	40	-1	-3
CC(C)C[C@H]1COc2cc(N3CCC[C@H]3CO)ccc2S(=O)(=O)N1	/	/	-2	-7	2	/	/	/	/
CCC(C)NC(=O)C1CCN(C(=O)c2ccccc2)CC1 (stereo not given)	0	11	2	4	0	3	/	/	/
Cn1cccc1CC(=O)N/N=C\c1ccccc1	-4	5	-9	44*	2	8	11	-1	-6
Cc1ccc(C(=O)NCCc2nnc3ccc(SCC(=O)Nc4nnc(C)s4)nn23)cc1	/	/	-3	-8	10	/	/	/	/
Oc1cccc2c(NC(=S)Nc3ccc(OC(F)F)cc3)cccc12	5	6	-16	45*	-1	-31	24	-1	-8
c1ccc(N(c2ccccc2)c2nc(N3CCCC3)nc(-n3ccnc3)n2)cc1	-4	34	9	40*	-3	27	38	3	1
Cc1ccc2nc(-c3ccncc3)cc(C(=O)Nc3ccc(F)cc3C)c2c1	1	-7	-1	51*	3	10	64*	1	8
CCOc1cc(/C=N/NC(=O)CN2CCOCC2)ccc1OCc1ccccc1	3	11	-1	2	-2	-3	/	/	/
Cc1noc(C)c1-c1ccc(C(=O)Nc2cccc(C(F)(F)F)c2)c2occc12	/	/	6	39	-5	/	/	/	/
COC(=O)c1cc(=O)n(CCc2ccc(OC)cc2)c(=Nc2ccc(F)c(Cl)c2)s1	-5	14	8	66*	4	5	41	-1	7
O=C(NCCOc1ccccc1)C1C(=O)Nc2ccccc2C(=O)N1C1CCCCC1 (stereo not given)	/	/	/	-10	-3	/	/	/	/
COc1ccc(C(=O)N2CCC(O)(c3ccc(Cl)cc3)CC2)cc1OC	3	3	-2	52*	-5	-15	44	2	1
